Test results as given in ChEMBL document CHEMBL4011650, “3-Hydroxy-1H-quinazoline-2,4-dione as a New Scaffold To Develop Potent and Selective Inhibitors of the Tumor-Associated Carbonic Anhydrases IX and XII” (J Med Chem, 2017).

Columns and labels:
Carbonic anhydrase 2 = Carbonic anhydrase 2 (Homo sapiens, UniProt P00918); experiment: Inhibition of recombinant human carbonic anhydrase 2 preincubated for 15 mins prior to testing by phenol red based stopped-flow CO2 hydration assay
Carbonic anhydrase 1 = Carbonic anhydrase 1 (Homo sapiens, UniProt P00915); experiment: Inhibition of recombinant human carbonic anhydrase 1 preincubated for 15 mins prior to testing by phenol red based stopped-flow CO2 hydration assay
Carbonic anhydrase 9 = Carbonic anhydrase 9 (Homo sapiens, UniProt Q16790)
HT-29 [1] = experiment: Antiproliferative activity against human HT-29 cells assessed as cell viability at 100 uM after 48 hrs under hypoxic conditions by MTT assay relative to control; type: functional; details: HT-29, 48 h, read-out: Activity
Procedure, shortened: (§1)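 HT-29 cells were grown in high-glucose DMEM with 20% FBS, seeded at 1·10^4/well and dosed 24 h later. Incubation was in a hypoxic chamber (0.1% O2, 5% CO2, balance N2) for 16, 48 or 72 h. Cells were washed, given MTT 1 mg/ml for 30 min at 37 °C, and formazan was dissolved in DMSO and read at 550 nm. Viability is % of untreated control, mean ± S.E.M.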

[2] = Antiproliferative activity against human HT-29 cells assessed as cell viability at 100 uM after 48 hrs under normoxic conditions by MTT assay relative to control; type: cell-based; details: read-out: Activity
Procedure, shortened: (§2)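 HT-29 cells in high-glucose DMEM with 20% FBS were seeded at 1·10^4/well and treated 24 h later. Incubation was under normoxia (20% O2, air with 5% CO2) at 37 °C for 16, 48 or 72 h. Viability was read by MTT reduction (1 mg/ml, 30 min), with formazan in DMSO read at 550 nm, relative to untreated control set at 100%. Quadruplicates on at least three cell batches.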

[3] = Antiproliferative activity against human HT-29 cells assessed as cell viability at 100 uM after 72 hrs under normoxic conditions by MTT assay relative to control; type: cell-based; details: read-out: Activity; procedure, shortened: as §2
[4] = Antiproliferative activity against human HT-29 cells assessed as cell viability at 30 uM after 72 hrs under normoxic conditions by MTT assay relative to control; type: cell-based; details: read-out: Activity; procedure, shortened: as §2
HT-29 [5] = experiment: Antiproliferative activity against human HT-29 cells assessed as cell viability at 30 uM after 48 hrs under hypoxic conditions by MTT assay relative to control; type: functional; details: HT-29, 48 h, read-out: Activity; procedure, shortened: as §1
HT-29 [6] = experiment: Antiproliferative activity against human HT-29 cells assessed as cell viability at 300 uM after 48 hrs under hypoxic conditions by MTT assay relative to control; type: functional; details: HT-29, 48 h, read-out: Activity; procedure, shortened: as §1
HT-29 [7] = experiment: Antiproliferative activity against human HT-29 cells assessed as cell viability at 300 uM after 72 hrs under hypoxic conditions by MTT assay relative to control; type: functional; details: HT-29, 72 h, read-out: Activity; procedure, shortened: as §1
[8] = Antiproliferative activity against human HT-29 cells assessed as cell viability at 300 uM after 72 hrs under normoxic conditions by MTT assay relative to control; type: cell-based; details: read-out: Activity; procedure, shortened: as §2
[9] = Antiproliferative activity against human HT-29 cells assessed as cell viability at 30 uM after 48 hrs under normoxic conditions by MTT assay relative to control; type: cell-based; details: read-out: Activity; procedure, shortened: as §2
HT-29 [10] = experiment: Antiproliferative activity against human HT-29 cells assessed as cell viability at 30 uM after 72 hrs under hypoxic conditions by MTT assay relative to control; type: functional; details: HT-29, 72 h, read-out: Activity; procedure, shortened: as §1
HT-29 [11] = experiment: Antiproliferative activity against human HT-29 cells assessed as cell viability at 100 uM after 72 hrs under hypoxic conditions by MTT assay relative to control; type: functional; details: HT-29, 72 h, read-out: Activity; procedure, shortened: as §1
[12] = Antiproliferative activity against human HT-29 cells assessed as cell viability at 300 uM after 48 hrs under normoxic conditions by MTT assay relative to control; type: cell-based; details: read-out: Activity; procedure, shortened: as §2

Carbonic anhydrase 1, sequence (P00915 whole entry): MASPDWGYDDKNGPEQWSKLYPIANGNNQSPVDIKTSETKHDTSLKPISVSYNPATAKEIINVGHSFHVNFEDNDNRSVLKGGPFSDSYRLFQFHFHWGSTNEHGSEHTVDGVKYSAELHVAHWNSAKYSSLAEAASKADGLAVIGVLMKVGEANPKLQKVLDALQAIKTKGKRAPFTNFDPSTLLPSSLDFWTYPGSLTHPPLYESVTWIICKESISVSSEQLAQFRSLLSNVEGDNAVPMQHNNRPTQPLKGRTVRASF

Row | Compound | Ki (Carbonic anhydrase 2) | Ki (Carbonic anhydrase 1) | Ki (Carbonic anhydrase 9) | also measured
1 | O=C(NCc1ccccc1)Nc1cc2c(=O)n(O)c(=O)[nH]c2cc1Cl | > 10 µM | > 10 µM | 0.0069 µM | 
2 | O=C(O)c1ccccc1C(=O)Nc1ccc2[nH]c(=O)n(O)c(=O)c2c1 | > 10 µM | > 10 µM | 0.0625 µM | 
3 | O=c1[nH]c2ccc(-n3cnnc3)cc2c(=O)n1O | > 10 µM | > 10 µM | 0.0695 µM | 
4 | CC(=O)Nc1nnc(S(N)(=O)=O)s1 [ACETAZOLAMIDE] |  |  |  | viability at 100 µM (HT-29 [1]): 102%; viability at 48 h, 100 µM [2]: 101%; viability at 72 h, 100 µM [3]: 95.8%; viability at 72 h, 30 µM [4]: 97.6%; viability at 30 µM (HT-29 [5]): 108%; viability at 300 µM (HT-29 [6]): 85.7%; viability at 300 µM (HT-29 [7]): 84.1%; viability at 72 h, 300 µM [8]: 93.2%; viability at 48 h, 30 µM [9]: 96.8%; viability at 30 µM (HT-29 [10]): 107%; viability at 100 µM (HT-29 [11]): 111%; viability at 48 h, 300 µM [12]: 101%
5 | O=c1[nH]c2cc(C(F)(F)F)c(-n3cnnc3)cc2c(=O)n1O | > 10 µM | > 10 µM |  | 
6 | O=C(O)CCC(=O)Nc1ccc2[nH]c(=O)n(O)c(=O)c2c1 | > 10 µM | > 10 µM | 0.0648 µM | 
7 | O=c1[nH]c2ccccc2c(=O)n1O | > 10 µM | > 10 µM | 0.48 µM | 
8 | O=c1[nH]c2cc(Cl)c(-n3cnnc3)cc2c(=O)n1O | > 10 µM | > 10 µM | 0.0333 µM | 
9 | O=c1[nH]c2cc(C(F)(F)F)ccc2c(=O)n1O | > 10 µM | > 10 µM | 0.0082 µM | 
10 | O=c1[nH]c2cc(Cl)ccc2c(=O)n1O | > 10 µM | > 10 µM | 0.0697 µM | 
11 | COn1c(=O)[nH]c2cc(Cl)ccc2c1=O | > 10 µM | > 10 µM | 0.208 µM | 
12 | O=c1[nH]c2cc(Cl)c(-n3ccnc3)cc2c(=O)n1O | > 10 µM | > 10 µM | 0.0749 µM | 
13 | O=c1[nH]c2ccc([N+](=O)[O-])cc2c(=O)n1O | > 10 µM | > 10 µM | 0.0046 µM | viability at 100 µM (HT-29 [1]): 99.5%; viability at 48 h, 100 µM [2]: 95.5%; viability at 72 h, 100 µM [3]: 94.1%; viability at 72 h, 30 µM [4]: 95.6%; viability at 30 µM (HT-29 [5]): 98.8%; viability at 300 µM (HT-29 [6]): 96.7%; viability at 300 µM (HT-29 [7]): 87.3%; viability at 72 h, 300 µM [8]: 94.3%; viability at 48 h, 30 µM [9]: 101%; viability at 30 µM (HT-29 [10]): 94.7%; viability at 100 µM (HT-29 [11]): 93.7%; viability at 48 h, 300 µM [12]: 95.1%
14 | O=c1[nH]c2cc(Cl)c(Cl)cc2c(=O)n1O | > 10 µM | > 10 µM | 0.0082 µM | viability at 100 µM (HT-29 [1]): 76%; viability at 48 h, 100 µM [2]: 91%; viability at 72 h, 100 µM [3]: 73.5%; viability at 72 h, 30 µM [4]: 107%; viability at 30 µM (HT-29 [5]): 106%; viability at 300 µM (HT-29 [6]): 14.8%; viability at 300 µM (HT-29 [7]): 24.5%; viability at 72 h, 300 µM [8]: 20.6%; viability at 48 h, 30 µM [9]: 93.4%; viability at 30 µM (HT-29 [10]): 93.3%; viability at 100 µM (HT-29 [11]): 78.1%; viability at 48 h, 300 µM [12]: 9.44%
15 | Nc1cc2c(=O)n(O)c(=O)[nH]c2cc1Cl | > 10 µM | > 10 µM | 0.0431 µM | 
16 | O=C(O)c1ccccc1C(=O)Nc1cc2c(=O)n(O)c(=O)[nH]c2cc1Cl | > 10 µM | > 10 µM | 0.0081 µM | 
17 | O=C(Nc1cc2c(=O)n(O)c(=O)[nH]c2cc1Cl)c1ccccc1 | > 10 µM | > 10 µM | 0.0588 µM | 
18 | O=c1[nH]c2cc(Cl)cc(Cl)c2c(=O)n1O | > 10 µM | > 10 µM | 0.0077 µM | viability at 100 µM (HT-29 [1]): 102%; viability at 48 h, 100 µM [2]: 93.8%; viability at 72 h, 100 µM [3]: 95.9%; viability at 72 h, 30 µM [4]: 94.2%; viability at 30 µM (HT-29 [5]): 101%; viability at 300 µM (HT-29 [6]): 104%; viability at 300 µM (HT-29 [7]): 78.9%; viability at 72 h, 300 µM [8]: 94.9%; viability at 48 h, 30 µM [9]: 92.6%; viability at 30 µM (HT-29 [10]): 93%; viability at 100 µM (HT-29 [11]): 87%; viability at 48 h, 300 µM [12]: 91%
19 | O=c1[nH]c2cc(Cl)c(-n3cccc3)cc2c(=O)n1O | > 10 µM | > 10 µM | 0.0083 µM | 
20 | O=C(O)COn1c(=O)[nH]c2cc(Cl)c([N+](=O)[O-])cc2c1=O | > 10 µM | > 10 µM | 0.018 µM | 
21 | O=C(Nc1ccccc1)Nc1cc2c(=O)n(O)c(=O)[nH]c2cc1Cl | > 10 µM | > 10 µM | 0.0428 µM | 
22 | O=C(O)CCC(=O)Nc1cc2c(=O)n(O)c(=O)[nH]c2cc1Cl | > 10 µM | > 10 µM | 0.007 µM | 
23 | Nc1ccc2[nH]c(=O)n(O)c(=O)c2c1 | > 10 µM | > 10 µM | 0.273 µM | 
24 | O=C(O)c1ccc(C(=O)Nc2cc3c(=O)n(O)c(=O)[nH]c3cc2Cl)cc1 | > 10 µM | > 10 µM | 0.0079 µM | 
25 | O=c1[nH]c2cc(Cl)c([N+](=O)[O-])cc2c(=O)n1O | > 10 µM | > 10 µM |  | viability at 100 µM (HT-29 [1]): 64.6%; viability at 48 h, 100 µM [2]: 72.5%; viability at 72 h, 100 µM [3]: 61.2%; viability at 72 h, 30 µM [4]: 36.8%; viability at 30 µM (HT-29 [5]): 45.7%; viability at 300 µM (HT-29 [6]): 70.8%; viability at 300 µM (HT-29 [7]): 63.5%; viability at 72 h, 300 µM [8]: 70.3%; viability at 48 h, 30 µM [9]: 58.2%; viability at 30 µM (HT-29 [10]): 41.6%; viability at 100 µM (HT-29 [11]): 55.9%; viability at 48 h, 300 µM [12]: 77.6%
26 | O=c1[nH]c2ccc(Cl)cc2c(=O)n1O | > 10 µM | > 10 µM | 0.0482 µM | 
27 | O=C(Nc1ccccc1)Nc1ccc2[nH]c(=O)n(O)c(=O)c2c1 | > 10 µM | > 10 µM | 0.301 µM | 
